ChEMBL document CHEMBL4251757 (J Med Chem, 2018)

Tests used:
Oxoeicosanoid receptor 1 [1] = target: T1, Oxoeicosanoid receptor 1 (Homo sapiens, UniProt Q8TDS5); experiment: Antagonist activity at OXE receptor in human neutrophils assessed as inhibition of 5-oxo-ETE-induced calcium mobilization incubated for 2 mins followed by 5-oxo-ETE addition measured after 1 min by fluorescence assay; format: functional
Outline: (§1)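 Human neutrophils were isolated from healthy donors by dextran sedimentation and Ficoll-Paque centrifugation, then loaded with indo-1. Fluorescence was read at 37 °C in a stirred cuvette. Antagonist was added at various concentrations; 2 min later 5-oxo-ETE (10 nM) was added. Digitonin (final 0.1%) followed 1 min later to give maximal fluorescence.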

[2] = Plasma concentration in cynomolgus monkey at 30 mg/kg administered as oral gavage measured after 1 hr by RP-HPLC analysis; format: ADME, organism-based, Macaca fascicularis
Outline: (§2)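 Female cynomolgus monkeys (2.5–3.5 kg). Compound dissolved in EtOH at 75 mg/mL, diluted in 10 volumes of 20 mM NaHCO3 pH 8.0 (9.1% EtOH) and given by oral gavage; 4.4 mL/kg for 30 mg/kg, 2.2 mL/kg for lower doses. Blood drawn into heparin pre-dose and at 0.5, 1, 2, 4, 8, 12, 24 h, sometimes 3 and 7 days. Plasma diluted with 2 volumes MeOH plus internal standard, then RP-HPLC.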

[3] = Cmax in cynomolgus monkey plasma at 30 mg/kg administered via oral gavage by RP-HPLC analysis; format: ADME, organism-based, Macaca fascicularis; set-up: dose 30 mg/kg, route oral; outline: as §2
[4] = Half life in cynomolgus monkey plasma at 30 mg/kg administered via oral gavage by RP-HPLC analysis; format: ADME, organism-based, Macaca fascicularis; outline: as §2
[5] = Plasma concentration in cynomolgus monkey at 30 mg/kg administered as oral gavage measured after 8 hrs by RP-HPLC analysis; format: ADME, organism-based, Macaca fascicularis; outline: as §2
[6] = Tmax in cynomolgus monkey plasma at 30 mg/kg administered via oral gavage by RP-HPLC analysis; format: ADME, organism-based, Macaca fascicularis; outline: as §2
[7] = AUC (0 to 24 hrs) in cynomolgus monkey plasma at 30 mg/kg administered via oral gavage by RP-HPLC analysis; format: ADME, organism-based, Macaca fascicularis; set-up: dose 30 mg/kg, time < 24 hr, route oral; outline: as §2
[8] = Half life in cynomolgus monkey plasma at 15 mg/kg administered via oral gavage by RP-HPLC analysis; format: ADME, organism-based, Macaca fascicularis
[9] = Plasma concentration in cynomolgus monkey at 30 mg/kg administered via oral gavage after 24 hrs by chiral-HPLC analysis; format: ADME, organism-based, Macaca fascicularis
Outline: (§3)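 After oral gavage of racemate at 30 mg/kg, plasma C025 or its metabolite was isolated by RP-HPLC, then run by chiral HPLC on Cellulose-1 at 2 ml/min and 30 °C. Mobile phase was hexane/MeOH/HOAc 97.5:2.5:0.1 for parent and 97:3:0.1 for metabolite. Samples were taken at 4 h and 24 h; n=2 for enantiomer levels.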

[10] = Half life in cynomolgus monkey plasma at 10 mg/kg administered via oral gavage by RP-HPLC analysis; format: ADME, organism-based, Macaca fascicularis; outline: as §2
[11] = AUC (0 to 24 hrs) in cynomolgus monkey plasma at 2 mg/kg administered via oral gavage by RP-HPLC analysis; format: ADME, organism-based, Macaca fascicularis; set-up: dose 2 mg/kg, time < 24 hr, route oral; outline: as §2
[12] = Tmax in cynomolgus monkey plasma at 5 mg/kg administered via oral gavage by RP-HPLC analysis; format: ADME, organism-based, Macaca fascicularis; outline: as §2
[13] = Drug metabolism in cynomolgus monkey plasma at 30 mg/kg administered via oral gavage assessed as metabolite (R)-5-(5-Chloro-2-((S)-1-hydroxy-6-phenylhexyl)-1-methyl-1Hindol-3-yl)-3-methyl-5-oxopentanoic acid formation after 4 hrs by chiral-HPLC analysis; format: ADME, organism-based, Macaca fascicularis; conditions: in vivo; outline: as §3
[14] = Cmax in cynomolgus monkey plasma at 2 mg/kg administered via oral gavage by RP-HPLC analysis; format: ADME, organism-based, Macaca fascicularis; set-up: dose 2 mg/kg, route oral; outline: as §2
[15] = AUC (0 to 24 hrs) in cynomolgus monkey plasma at 10 mg/kg administered via oral gavage by RP-HPLC analysis; format: ADME, organism-based, Macaca fascicularis; set-up: time < 24 hr, dose 10 mg/kg, route oral; outline: as §2
[16] = Cmax in cynomolgus monkey plasma at 1 mg/kg administered via oral gavage by RP-HPLC analysis; format: ADME, organism-based, Macaca fascicularis; set-up: dose 1 mg/kg, route oral; outline: as §2
[17] = AUC (0 to 24 hrs) in cynomolgus monkey plasma at 5 mg/kg administered via oral gavage by RP-HPLC analysis; format: ADME, organism-based, Macaca fascicularis; set-up: dose 5 mg/kg, time < 24 hr, route oral; outline: as §2
[18] = Tmax in cynomolgus monkey plasma at 15 mg/kg administered via oral gavage by RP-HPLC analysis; format: ADME, organism-based, Macaca fascicularis
[19] = Plasma concentration in cynomolgus monkey at 30 mg/kg administered via oral gavage after 7 days by RP-HPLC analysis; format: ADME, organism-based, Macaca fascicularis; outline: as §2
[20] = Half life in cynomolgus monkey plasma at 2 mg/kg administered via oral gavage by RP-HPLC analysis; format: ADME, organism-based, Macaca fascicularis; outline: as §2
[21] = Half life in cynomolgus monkey plasma at 1 mg/kg administered via oral gavage by RP-HPLC analysis; format: ADME, organism-based, Macaca fascicularis; outline: as §2
[22] = AUC (0 to 24 hrs) in cynomolgus monkey plasma at 15 mg/kg administered via oral gavage by RP-HPLC analysis; format: ADME, organism-based, Macaca fascicularis; set-up: time < 24 hr, dose 15 mg/kg, route oral
[23] = Cmax in cynomolgus monkey plasma at 15 mg/kg administered via oral gavage by RP-HPLC analysis; format: ADME, organism-based, Macaca fascicularis; set-up: dose 15 mg/kg, route oral
[24] = AUC (0 to 24 hrs) in cynomolgus monkey plasma at 1 mg/kg administered via oral gavage by RP-HPLC analysis; format: ADME, organism-based, Macaca fascicularis; set-up: time < 24 hr, dose 1 mg/kg, route oral; outline: as §2
[25] = Half life in cynomolgus monkey plasma at 5 mg/kg administered via oral gavage by RP-HPLC analysis; format: ADME, organism-based, Macaca fascicularis; outline: as §2
[26] = Tmax in cynomolgus monkey plasma at 10 mg/kg administered via oral gavage by RP-HPLC analysis; format: ADME, organism-based, Macaca fascicularis; outline: as §2
[27] = Tmax in cynomolgus monkey plasma at 1 mg/kg administered via oral gavage by RP-HPLC analysis; format: ADME, organism-based, Macaca fascicularis; outline: as §2
[28] = Tmax in cynomolgus monkey plasma at 2 mg/kg administered via oral gavage by RP-HPLC analysis; format: ADME, organism-based, Macaca fascicularis; outline: as §2
[29] = Cmax in cynomolgus monkey plasma at 10 mg/kg administered via oral gavage by RP-HPLC analysis; format: ADME, organism-based, Macaca fascicularis; set-up: dose 10 mg/kg, route oral; outline: as §2
[30] = Cmax in cynomolgus monkey plasma at 5 mg/kg administered via oral gavage by RP-HPLC analysis; format: ADME, organism-based, Macaca fascicularis; set-up: dose 5 mg/kg, route oral; outline: as §2
[31] = Drug level in cynomolgus monkey plasma treated with 30 mg/kg 5-(5-Chloro-1-methyl-2-(6-phenylhexyl)-1H-indol-3-yl)-3-methyl-5-oxopentanoic Acid administered via oral gavage assessed as compound formation after 12 hrs by RP-HPLC analysis; format: ADME, organism-based, Macaca fascicularis; conditions: in vivo
Outline: (§4)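 Monkeys received 30 mg/kg by oral gavage in EtOH/20 mM NaHCO3 pH 8.0 vehicle. A plasma extract taken 12 h later was run by RP-HPLC on a C18 column (4 µm, 3.9 x 150 mm) with a 15-min gradient of 70–100% MeOH in H2O, both containing 0.02% HOAc. The tetramethylene analog served as internal standard.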

[32] = Plasma concentration in cynomolgus monkey at 30 mg/kg administered via oral gavage after 3 days by RP-HPLC analysis; format: ADME, organism-based, Macaca fascicularis; outline: as §2
[33] = Drug metabolism in cynomolgus monkey plasma at 30 mg/kg administered via oral gavage assessed as metabolite (S)-5-(5-Chloro-2-((S)-1-hydroxy-6-phenylhexyl)-1-methyl-1Hindol-3-yl)-3-methyl-5-oxopentanoic acid formation after 24 hrs by chiral-HPLC analysis; format: ADME, organism-based, Macaca fascicularis; conditions: in vivo; outline: as §3
Oxoeicosanoid receptor 1 [34] = target: T1, Oxoeicosanoid receptor 1; experiment: Antagonist activity at OXE receptor in human neutrophils assessed as inhibition of 5-oxo-ETE-induced calcium mobilization incubated for 2 mins followed by 5-oxo-ETE addition by fluorescence assay; format: functional; outline: as §1
[35] = Drug metabolism in cynomolgus monkey plasma at 30 mg/kg administered via oral gavage assessed as phenylpentamethylene side chain modification after 12 hrs by RP-HPLC analysis; format: ADME, organism-based, Macaca fascicularis; conditions: in vivo; outline: as §4
[36] = Drug metabolism in cynomolgus monkey plasma at 30 mg/kg administered via oral gavage assessed as metabolite (S)-5-(5-Chloro-2-((S)-1-hydroxy-6-phenylhexyl)-1-methyl-1Hindol-3-yl)-3-methyl-5-oxopentanoic acid formation after 12 hrs by RP-HPLC analysis; format: ADME, organism-based, Macaca fascicularis; conditions: in vivo; outline: as §4

T1 sequence (Q8TDS5 whole entry): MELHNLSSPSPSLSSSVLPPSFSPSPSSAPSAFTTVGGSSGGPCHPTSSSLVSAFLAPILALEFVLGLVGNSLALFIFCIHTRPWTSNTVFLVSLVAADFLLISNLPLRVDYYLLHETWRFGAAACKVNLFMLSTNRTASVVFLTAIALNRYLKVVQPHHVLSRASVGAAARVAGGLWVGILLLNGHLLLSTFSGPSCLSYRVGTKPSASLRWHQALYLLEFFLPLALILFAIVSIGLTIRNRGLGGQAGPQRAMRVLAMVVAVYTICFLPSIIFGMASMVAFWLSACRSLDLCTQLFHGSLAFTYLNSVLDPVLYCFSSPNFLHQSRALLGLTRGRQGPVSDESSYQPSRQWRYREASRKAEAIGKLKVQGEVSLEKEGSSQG

CC(CC(=O)O)CC(=O)n1c(CCCCc2ccccc2)cc2ccc(Cl)cc21 (centres undefined)
IC50 (Oxoeicosanoid receptor 1 [1]): 18 nM

CC(CC(=O)O)CC(=O)c1c(CCCCCC(F)(F)F)n(C)c2ccc(Cl)cc12 (centres undefined)
IC50 (Oxoeicosanoid receptor 1 [1]): 38 nM

C[C@@H](CC(=O)O)CC(=O)c1c([C@H](O)CCCCCc2ccccc2)n(C)c2ccc(Cl)cc12
IC50 (Oxoeicosanoid receptor 1 [1]): 750 nM

CC(CC(=O)O)CC(=O)n1c(CCCc2ccccc2)cc2ccc(Cl)cc21 (centres undefined)
IC50 (Oxoeicosanoid receptor 1 [1]): 210 nM

CCCCCCc1cc2ccc(Cl)cc2n1C(=O)CC(C)CC(=O)O (racemic)
concentration at 1 h [2]: > 25 µM | Cmax [3]: 27 µM | half-life [4]: 1.2 h | concentration at 8 h [5]: < 0.5 µM | Tmax [6]: 0.9 h | AUC(0-t) at 24 h [7]: 55 µM·h

C[C@H](CC(=O)O)CC(=O)c1c([C@H](O)CCCCCc2ccccc2)n(C)c2ccc(Cl)cc12
IC50 (Oxoeicosanoid receptor 1 [1]): 260 nM

C[C@H](CC(=O)O)CC(=O)c1c(CCCCCCc2ccccc2)n(C)c2ccc(Cl)cc12
half-life [8]: 3.4 h | concentration at 24 h [9]: 1 µM | half-life [10]: 2.8 h | AUC(0-t) at 24 h [11]: 26 µM·h | Tmax [12]: 1.2 h | Drug metabolism [13]: Metabolite_Detected | Cmax [14]: 7.8 µM | AUC(0-t) at 24 h [15]: 171 µM·h | Cmax [16]: 4.5 µM | Cmax [3]: 106 µM | AUC(0-t) at 24 h [17]: 78 µM·h | half-life [4]: 3.5 h | Tmax [18]: 0.8 h | concentration at 168 h [19]: 0.04 µM | half-life [20]: 1.1 h | half-life [21]: 0.9 h | AUC(0-t) at 24 h [22]: 169 µM·h | Cmax [23]: 32 µM | AUC(0-t) at 24 h [24]: 13 µM·h | half-life [25]: 1.9 h | Tmax [6]: 1.3 h | Tmax [26]: 1.2 h | Tmax [27]: 0.7 h | Tmax [28]: 0.7 h | IC50 (Oxoeicosanoid receptor 1 [1]): 0.12 nM | AUC(0-t) at 24 h [7]: 684 µM·h | Cmax [29]: 35 µM | Cmax [30]: 18 µM | Drug uptake [31]: Active | concentration at 72 h [32]: 0.16 µM

CCCCCCc1c(C(=O)CC(C)CC(=O)O)c2cc(Cl)ccc2n1C (racemic)
Cmax [3]: 121 µM | half-life [4]: 0.7 h | Tmax [6]: 0.6 h | IC50 (Oxoeicosanoid receptor 1 [1]): 17 to 26 nM | AUC(0-t) at 24 h [7]: 198 µM·h

CCCCCCc1c(C(=O)C[C@H](C)CC(=O)O)c2cc(Cl)ccc2n1C
concentration at 1 h [2]: 36 µM | Cmax [3]: 36 µM | half-life [4]: 1.6 h | concentration at 8 h [5]: 1.6 µM | Tmax [6]: 1 h | AUC(0-t) at 24 h [7]: 100 µM·h

C[C@@H](CC(=O)O)CC(=O)c1c(CCCCCCc2ccccc2)n(C)c2ccc(Cl)cc12
half-life [8]: 9.3 h | concentration at 24 h [9]: > 20 µM | Tmax [18]: 2.5 h | Drug metabolism [33]: Metabolite_Detected | AUC(0-t) at 24 h [22]: 1080 µM·h | Cmax [23]: 79 µM | Drug uptake [31]: Active

CCCCC/C=C\C[C@H](O)/C=C/C=C\C=C\C(=O)CCCC(=O)O
IC50 (Oxoeicosanoid receptor 1 [34]): 500 nM

C[C@@H](CC(=O)O)CC(=O)c1c([C@@H](O)CCCCCc2ccccc2)n(C)c2ccc(Cl)cc12
IC50 (Oxoeicosanoid receptor 1 [1]): 120 nM

CC(CC(=O)O)CC(=O)n1c(CCCCCCc2ccccc2)cc2ccc(Cl)cc21 (centres undefined)
IC50 (Oxoeicosanoid receptor 1 [1]): 12 nM

CC(CC(=O)O)CC(=O)c1c(C(O)CCCCCc2ccccc2)n(C)c2ccc(Cl)cc12 (centres undefined)
Drug uptake [31]: Active

CC(CC(=O)O)CC(=O)n1c(CCCCCc2ccccc2)cc2ccc(Cl)cc21 (racemic)
Cmax [3]: 55 µM | half-life [4]: 3 h | Tmax [6]: 2 h | Drug metabolism [35]: Metabolite_Detected | IC50 (Oxoeicosanoid receptor 1 [1]): 2.1 nM | AUC(0-t) at 24 h [7]: 294 µM·h

CC(CC(=O)O)CC(=O)c1c(CCCCCCc2ccccc2)n(C)c2ccc(Cl)cc12 (racemic)
Cmax [3]: 108 µM | half-life [4]: 7.4 h | Drug metabolism [36]: Metabolite_Detected | Tmax [6]: 2.5 h | IC50 (Oxoeicosanoid receptor 1 [1]): 0.28 nM | AUC(0-t) at 24 h [7]: 1250 µM·h

C[C@H](CC(=O)O)CC(=O)c1c([C@@H](O)CCCCCc2ccccc2)n(C)c2ccc(Cl)cc12
concentration at 168 h [19]: 0.2 µM | IC50 (Oxoeicosanoid receptor 1 [1]): 0.38 to 0.69 nM | Drug uptake [31]: Active | concentration at 72 h [32]: 1.5 µM
